Results taken from ChEMBL document CHEMBL1157912, “Impact of nature and length of linker incorporated in agonists on toll-like receptor 9-mediated immune responses” (J Med Chem, 2010).
Calls of active or inactive are those of the source. The calls are words filed in the database; no cut-off is given here.

How the values were obtained:
[1] = biological target: T1, Toll-like receptor 9 (Homo sapiens) (UniProt Q9NR96); test: Induction of TLR9-mediated immune stimulation in human PBMC assessed as IL1Ralpha production at 2 ug/ml after 24 hrs by luminex multiplex assay (RVb = 0.12 +/- 0.03 ng/ml)
T1 sequence (whole entry): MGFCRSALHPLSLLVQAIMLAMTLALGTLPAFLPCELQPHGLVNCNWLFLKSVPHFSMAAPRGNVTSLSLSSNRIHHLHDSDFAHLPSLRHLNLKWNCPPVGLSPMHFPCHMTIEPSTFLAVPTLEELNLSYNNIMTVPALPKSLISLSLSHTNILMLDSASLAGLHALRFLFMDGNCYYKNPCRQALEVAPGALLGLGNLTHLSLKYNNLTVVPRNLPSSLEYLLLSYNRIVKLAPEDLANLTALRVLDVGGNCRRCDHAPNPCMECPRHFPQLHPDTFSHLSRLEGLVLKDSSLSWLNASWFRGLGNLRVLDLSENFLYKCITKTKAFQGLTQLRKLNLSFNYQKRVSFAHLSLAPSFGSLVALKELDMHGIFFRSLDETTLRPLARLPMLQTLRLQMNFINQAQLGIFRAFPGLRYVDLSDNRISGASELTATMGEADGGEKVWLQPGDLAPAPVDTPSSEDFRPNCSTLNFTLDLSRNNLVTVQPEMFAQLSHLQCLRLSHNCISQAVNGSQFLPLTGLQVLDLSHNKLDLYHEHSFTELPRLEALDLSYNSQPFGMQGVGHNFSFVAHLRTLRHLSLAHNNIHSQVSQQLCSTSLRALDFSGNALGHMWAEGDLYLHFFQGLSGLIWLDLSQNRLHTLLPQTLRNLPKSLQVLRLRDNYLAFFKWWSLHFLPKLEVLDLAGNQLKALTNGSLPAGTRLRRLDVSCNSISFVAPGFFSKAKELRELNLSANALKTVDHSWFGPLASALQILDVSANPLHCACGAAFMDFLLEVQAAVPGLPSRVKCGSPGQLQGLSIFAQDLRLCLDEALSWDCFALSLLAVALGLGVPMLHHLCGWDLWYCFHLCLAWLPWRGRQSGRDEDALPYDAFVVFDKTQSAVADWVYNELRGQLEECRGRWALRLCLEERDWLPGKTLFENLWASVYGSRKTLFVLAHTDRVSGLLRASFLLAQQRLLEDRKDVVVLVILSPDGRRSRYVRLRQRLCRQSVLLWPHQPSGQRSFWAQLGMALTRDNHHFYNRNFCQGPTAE

[2] = biological target: T1, Toll-like receptor 9 (Homo sapiens); test: Induction of TLR9-mediated immune stimulation in human PBMC assessed as IL2R production at 2 ug/ml after 24 hrs by luminex multiplex assay (RVb = 0.02 +/- 0.01 ng/ml)
[3] = biological target: T1, Toll-like receptor 9 (Homo sapiens); test: Induction of TLR9-mediated immune stimulation in human PBMC assessed as IL2R production at 10 ug/ml after 24 hrs by luminex multiplex assay (RVb = 0.02 +/- 0.01 ng/ml)
[4] = biological target: T1, Toll-like receptor 9 (Homo sapiens); test: Induction of TLR9-mediated immune stimulation in human PBMC assessed as IL6 production at 2 ug/ml after 24 hrs by luminex multiplex assay (RVb = 0.01 ng/ml)
[5] = biological target: T1, Toll-like receptor 9 (Homo sapiens); test: Induction of TLR9-mediated immune stimulation in human PBMC assessed as IL12 production at 2 ug/ml after 24 hrs by luminex multiplex assay (RVb = 0.00 ng/ml)
[6] = biological target: T1, Toll-like receptor 9 (Homo sapiens); test: Induction of TLR9-mediated immune stimulation in human PBMC assessed as IL12 production at 10 ug/ml after 24 hrs by luminex multiplex assay (RVb = 0.00 ng/ml)
[7] = biological target: T1, Toll-like receptor 9 (Homo sapiens); test: Induction of TLR9-mediated immune stimulation in human PBMC assessed as MIP1alpha production at 2 ug/ml after 24 hrs by luminex multiplex assay (RVb = 0.01 ng/ml)
[8] = biological target: T1, Toll-like receptor 9 (Homo sapiens); test: Induction of TLR9-mediated immune stimulation in human PBMC assessed as IP10 production at 10 ug/ml after 24 hrs by luminex multiplex assay (RVb = 0.00 ng/ml)
[9] = biological target: T1, Toll-like receptor 9 (Homo sapiens); test: Induction of TLR9-mediated immune stimulation in human PBMC assessed as RANTES production at 2 ug/ml after 24 hrs by luminex multiplex assay (RVb = 0.05 +/- 0.04 ng/ml)
[10] = biological target: T1, Toll-like receptor 9 (Homo sapiens); test: Induction of TLR9-mediated immune stimulation in human PBMC assessed as RANTES production at 10 ug/ml after 24 hrs by luminex multiplex assay (RVb = 0.05 +/- 0.04 ng/ml)
Mus musculus = test: Immunostimulatory activity in C57BL/6 mouse assessed as increase in serum IL12 level at 1 mg/kg, sc after 2 hrs by ELISA; assay type: functional, organism-based; parameters: dose 1 mg/kg
How it was run: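 Female C57BL/6 mice (n=3) received a single subcutaneous agonist dose of 1 mg/kg. Blood was taken by retro-orbital bleeding 2 h later, and serum IL-12 was measured by sandwich ELISA. Values are the mean of three mice ± SD.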

Activity [1]: 5.47 ng/mL
Activity [2]: 0.06 ng/mL
Activity [3]: 0.07 ng/mL
Activity [4]: 0.02 ng/mL
Activity [5]: 0.03 ng/mL
Activity [6]: 0.05 ng/mL
Activity [7]: 0.04 ng/mL
Activity [8]: 0.02 ng/mL
Activity [9]: 0.16 ng/mL
Activity [10]: 0.52 ng/mL
SMILES: Cc1cn([C@H]2C[C@H](OCC(O)COP(=O)(S)O[C@H]3C[C@H](n4cc(C)c(=O)[nH]c4=O)O[C@@H]3COP(=O)(S)O[C@H]3[C@@H](O)[C@H](n4ccc(N)nc4=O)O[C@@H]3COP(=O)(S)O[C@H]3[C@@H](O)[C@H](n4cnc5c(N)ncnc54)O[C@@H]3COP(=O)(S)O[C@H]3[C@@H](O)[C@H](n4cnc5c(N)ncnc54)O[C@@H]3COP(=O)(S)O[C@H]3[C@@H](O)[C@H](n4ccc(N)nc4=O)O[C@@H]3COP(=O)(S)O[C@H]3[C@@H](O)[C@H](n4ccc(N)nc4=O)O[C@@H]3COP(=O)(S)O[C@H]3[C@@H](O)[C@H](n4cnc5c(N)ncnc54)O[C@@H]3COP(=O)(S)O[C@H]3[C@@H](O)[C@H](n4ccc(N)nc4=O)O[C@@H]3COP(=O)(S)O[C@H]3[C@@H](O)[C@H](n4cnc5c(N)ncnc54)O[C@@H]3COP(=O)(S)O[C@H]3[C@@H](O)[C@H](n4ccc(N)nc4=O)O[C@@H]3COP(=O)(S)O[C@H]3[C@@H](O)[C@H](n4cnc5c(N)ncnc54)O[C@@H]3CO)[C@@H](COP(=O)(S)O[C@H]3[C@@H](O)[C@H](n4ccc(N)nc4=O)O[C@@H]3COP(=O)(S)O[C@H]3[C@@H](O)[C@H](n4cnc5c(N)ncnc54)O[C@@H]3COP(=O)(S)O[C@H]3[C@@H](O)[C@H](n4cnc5c(N)ncnc54)O[C@@H]3COP(=O)(S)O[C@H]3[C@@H](O)[C@H](n4ccc(N)nc4=O)O[C@@H]3COP(=O)(S)O[C@H]3[C@@H](O)[C@H](n4ccc(N)nc4=O)O[C@@H]3COP(=O)(S)O[C@H]3[C@@H](O)[C@H](n4cnc5c(N)ncnc54)O[C@@H]3COP(=O)(S)O[C@H]3[C@@H](O)[C@H](n4ccc(N)nc4=O)O[C@@H]3COP(=O)(S)O[C@H]3[C@@H](O)[C@H](n4cnc5c(N)ncnc54)O[C@@H]3COP(=O)(S)O[C@H]3[C@@H](O)[C@H](n4ccc(N)nc4=O)O[C@@H]3COP(=O)(S)O[C@H]3[C@@H](O)[C@H](n4cnc5c(N)ncnc54)O[C@@H]3CO)O2)c(=O)[nH]c1=O (stereo partly specified)
Activity (Mus musculus): Active
